# Kir21 block: blocks the mouse Kir2.1 inward-rectifier potassium channel; 310,000 compounds, 0.85% hits; B-score at 10 µM; P35561; HEK293-Kir2.1, FluxOR thallium flux fluorescence; active compounds read low; AID 1672;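 active = fluorescence ratio B-score at or below minus 3 SD of library scores, with starting-brightness B-score within 2 SD, cut at about -4.2 in these data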;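 also: channel flux triggered by added potassium and thallium sulfate stimulus; B-score of peak minus minimum fluorescence over baseline after thallium stimulus; more negative B-score means stronger Kir2.1 block with less thallium influx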
# KCNK3 inh: human KCNK3 channel inhibition, primary screen; B-score at 10 µM; CHO-KCNK3 thallium flux, FluxOR fluorescence; active compounds read low; 340,000 compounds, 0.84% hits; O14649; AID 602410;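 active = B-score under library mean minus 4 SD, starting fluorescence ratio at most library mean plus 5 SD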;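 also: more negative B-score means stronger inhibition of thallium flux through KCNK3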
# KCNQ1 act: potentiators or activators of human KCNQ1 potassium channel | 310,000 compounds, 0.35% hits | B-score at 10 µM | AID 2648 | CHO-K1 KCNQ1, thallium flux FluxOR fluorescence; active compounds read high | P51787;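 active = fluorescence ratio B-score, a plate-corrected score, at least three library SD, with initial intensity B-score within 5 SD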
# Target sequence (P51787 whole entry, looked up): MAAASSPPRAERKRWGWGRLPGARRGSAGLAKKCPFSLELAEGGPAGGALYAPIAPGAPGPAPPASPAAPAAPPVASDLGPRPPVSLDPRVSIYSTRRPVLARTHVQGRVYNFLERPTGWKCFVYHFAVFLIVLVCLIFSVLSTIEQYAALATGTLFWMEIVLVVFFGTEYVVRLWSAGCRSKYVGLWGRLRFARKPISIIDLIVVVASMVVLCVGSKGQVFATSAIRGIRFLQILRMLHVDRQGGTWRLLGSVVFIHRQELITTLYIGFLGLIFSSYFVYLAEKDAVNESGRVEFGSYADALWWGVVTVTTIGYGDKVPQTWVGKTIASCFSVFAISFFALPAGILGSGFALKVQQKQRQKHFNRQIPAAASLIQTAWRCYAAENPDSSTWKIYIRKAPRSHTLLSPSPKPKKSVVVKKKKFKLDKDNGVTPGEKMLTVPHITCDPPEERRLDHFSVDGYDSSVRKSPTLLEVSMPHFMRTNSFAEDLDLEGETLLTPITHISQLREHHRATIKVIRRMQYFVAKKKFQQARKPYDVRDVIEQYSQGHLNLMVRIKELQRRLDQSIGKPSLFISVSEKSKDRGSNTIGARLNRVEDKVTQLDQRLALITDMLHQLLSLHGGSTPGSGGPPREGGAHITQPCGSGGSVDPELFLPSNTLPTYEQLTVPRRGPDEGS
#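 Test system: CHO-K1 cells stably expressing KCNQ1 / Medium: assay buffer / Also added: depolarizing K+/Tl+ stimulus, K2SO4 and Tl2SO4 each 12.5 mM in 5x stock / Incubation: 90 min dye loading and 20 min compound exposure, both at room temperature / Signal: thallium influx via FluxOR fluorescence, kinetic imaging / Evaluation: B score of baseline-normalized fluorescence ratio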
# hERG rescue: compounds protecting human hERG from proarrhythmic drug block. Q12809. CHO-hERG, FluxOR thallium flux, dofetilide IC70 present. activation (rescue from dofetilide block), less the hit threshold, % at 10 µM. 310,000 compounds, 0.51% hits. AID 1511;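 active = activation above the mean of controls blocked by dofetilide plus 5 SD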;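 also: thallium influx through hERG after potassium depolarization seen as dye fluorescence rise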
# KCNK9 inh: inhibitors of human KCNK9 two-pore domain potassium channel; Q9NPC2; HEK293 KCNK9, FluxOR thallium flux fluorescence; active compounds read low; B-score at 10 µM; 310,000 compounds, 1.2% hits; AID 488922;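 active = ratio B-score over 3 SD below the library mean, with starting fluorescence within 5 SD of its mean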;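 also: negative B-score means less thallium flux so channel inhibition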
# KCNQ1 block: human KCNQ1 channel inhibition. CHO-K1 KCNQ1, FluxOR thallium flux fluorescence; active compounds read high. AID 2642. 310,000 compounds, 1.3% hits. B-score at 10 µM;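 active = compounds whose thallium flux B-score, printed positive for inhibition, exceeds three library SD while starting fluorescence stays within three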;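 also: channel opened by potassium depolarization with thallium stimulus after 20 min compound exposure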
# KCNK9 inh conf: confirmation of human KCNK9 potassium channel inhibitors. HEK293 KCNK9 cells, FluxOR thallium flux fluorescence. 4,900 compounds, 43% hits. inhibition, % at 10 µM. shares compounds with KCNK9 inh;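 active = thallium signal inhibited by more than 5 SD of the compound-free buffer control wells, on both duplicate plates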;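 also: 0% = assay buffer control wells without compound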
# Kir21 sel: mouse Kir2.1 off-target activity of KCNK9 modulators; shares compounds with KCNK9 inh; Kir2.1 cells, FluxOR thallium flux fluorescence; inhibition, % at 10 µM; 4,900 compounds, 4% hits;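 active = thallium signal drop more than 5 SD beyond the mean of the no-compound control wells, seen in both duplicate plates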;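 also: signal is fluorescence rise after thallium addition divided by baseline fluorescence; plate controls were assay buffer only for no effect and full block by chlorpromazine control for full effect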
# HEK293 Tl ctr: second counter-screen for KCNK9 modulators: effect in non-induced cells; non-induced KCNK9-HEK293, FluxOR thallium flux; shares compounds with KCNK9 inh; inhibition, % at 10 µM; AID 492997; 4,900 compounds, 40% hits;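 active = thallium signal drop beyond 5 SD of the untreated control mean, on both duplicate plates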;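 also: plate controls were buffer only IC0 wells for no effect and SID17386958 at its maximal inhibitory level for full effect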
# Starred values were filed as active, the others as inactive; i = inactive; . = no result shown. Only some compounds are listed: those with a hit (about 3.8% of all), similar ones and a draw of the others.
SMILES,Kir21 block,KCNK3 inh,KCNQ1 act,hERG rescue,KCNK9 inh,KCNQ1 block,KCNK9 inh conf,Kir21 sel,HEK293 Tl ctr
Cn1cnc(S(=O)(=O)Nc2ccc(Cl)c(C(F)(F)F)c2)c1,2.2,i,i,-4,i,i,.,.,.
COc1cc(CN2CCN(Cc3ccccc3C(F)(F)F)CC2)cc(OC)c1OC,0.04,i,i,-7,i,i,i,i,i
O=C1NN(c2ccccc2)C(=O)/C1=C/c1ccc(Sc2cccc3ccccc23)o1,-0.02,i,i,-10,i,i,i,i,i
O=C(Oc1ccc2[nH]cc(CCN3C(=O)c4ccccc4C3=O)c2c1)c1ccco1,-1.6,i,i,-12,-11*,i,26%*,i,i
Cc1cc(C(=O)CSc2ccc(F)cc2)cc(C)c1OC(=S)N(C)C,0.11,i,i,-9,i,i,i,i,32%*
COc1ccccc1CC(=O)NNS(=O)(=O)c1ccc([N+](=O)[O-])cc1,-2.2,i,i,-13,i,i,.,.,.
CC(C)CNC(=S)NNC(=O)c1csc2c1CCC(C)C2 (centres undefined),-0.92,i,i,-8,i,i,.,.,.
CC1=NNC(=O)/C1=C\c1cn(-c2ccccc2)nc1-c1ccccc1,-0.07,i,i,-20,i,i,i,i,i
CCOC(=O)N1CCN(C(=O)c2cc3c(s2)-c2c(C)cccc2OC3)CC1,-0.01,i,i,-4,i,i,.,.,.
CCOC(=O)c1cnn(-c2nc(CC)nc3sc4c(c23)CCC4)c1N,-0.55,i,i,-6,-10*,i,36%*,i,i
CC(C)Oc1ccc(CNC(=O)c2ccc3c(c2)N(C)CCS3)cc1,1.5,i,i,-15,i,i,i,i,i
CCCOC(=O)c1c(N)sc2c1CCC2,0.28,i,i,-13,i,i,.,.,.
CC1CCCCN1CCNC(=O)Cn1nc(-c2ccccc2)ccc1=O (centres undefined),0.24,i,i,3,i,i,.,.,.
COc1cc(N=c2ssnc2Cl)cc(OC)c1,-3.4,i,i,-17,i,i,i,i,i
COc1ccc(-c2[nH]ncc2/C=C(/C#N)C(=O)NC2CCCCC2)cc1,-1,i,i,-10,i,i,i,i,i
Cc1ccc(NC(=O)C2CCCN2C(=O)OCc2ccccc2)c(O)c1 (centres undefined),-2.4,i,i,-10,i,i,.,.,.
CCCCCCCCCCCC(=O)NC(Cc1ccc(OC)c([N+](=O)[O-])c1)C(=O)O (centres undefined),1.7,i,i,-13,i,i,i,i,i
CCc1cc(C(=O)N2CCCC(C(=O)c3ccc(Cl)cc3)C2)no1 (centres undefined),-4,i,i,-8,i,i,i,i,i
c1ccc(CCCCc2ccccn2)cc1,.,i,.,.,.,.,.,.,.
C(=N/Nc1nc(-c2ccccc2)cc(-c2ccccc2)n1)/c1cccnc1,0.69,i,i,-11,i,i,i,i,i
COc1ccc2ccccc2c1CN1CCN(Cc2ccccc2)CC1,-3,i,i,-17,i,i,i,i,i
Cc1ccc(NS(=O)(=O)N2CCOCC2)c(C)c1,-1.1,i,i,-10,i,i,.,.,.
O=C(Nc1cccn(Cc2c(Cl)cccc2Cl)c1=O)c1c(Cl)cccc1Cl,0.2,i,i,-13,-10*,i,54%*,i,i
Cc1ccc(CCNC(=O)CSCc2ccc(F)cc2)cc1,-3.1,i,i,-4,i,i,i,i,i
CCCn1c(NC(=O)c2ccc(Cl)c(S(=O)(=O)N3CCCC3)c2)nc2ccccc21,-2.1,i,i,-11,-8.9*,i,40%*,i,i
SMILES,Kir21 block,KCNK3 inh,KCNQ1 act,hERG rescue,KCNK9 inh,KCNQ1 block,KCNK9 inh conf,Kir21 sel,HEK293 Tl ctr
Cc1ccc(SCCN2CCN(Cc3ccccc3)CC2)cc1,-4.3,i,i,-8,i,i,i,i,i
CN(c1ccccc1)S(=O)(=O)c1cccc(NC(=O)CSc2n[nH]c(N)n2)c1,-0.79,i,i,-22,i,i,i,i,i
O=C(C[C@H]1C(=O)N(CCc2ccccc2)C[C@@H]1Cc1ccccc1)Nc1ccccc1,0.65,i,i,-4,i,i,.,.,.
COc1ccc(CNC(=S)Nc2ccccc2)cc1Cl,-1.4,i,i,-6,i,i,.,.,.
Cc1csc(NC(=O)c2cc(-c3ccccc3)nc3ccccc23)n1,0.28,i,i,-12,-9.8*,i,42%*,i,40%*
CSc1ccccc1NC(=O)CSc1nnc(CNC(=O)c2ccccc2F)n1C,-1.3,i,i,-2,i,i,.,.,.
O=C(NCC(=O)N1CCN(c2ccccc2)CC1)c1ccc(Br)o1,0.64,i,i,-5,i,i,.,.,.
CCNc1nc(SCCOc2ccc(C)cc2)nc(N(C)C)n1,-0.42,i,i,-11,i,i,.,.,.
COc1cccc2cc(-c3cn4ccc(C)cc4n3)c(=O)oc12,-0.11,i,i,-13,i,i,.,.,.
Cc1ccccc1NC(=S)N(Cc1ccco1)C(C)c1cccs1 (centres undefined),-3,i,i,-14,i,i,.,.,.
Cn1cc(/C=N/n2cnc3sc4c(c3c2=O)CCCC4)c2ccccc21,0.01,i,i,-14,i,i,i,i,i
CCCCNC(=O)c1onc(CSc2ccc(Cl)cc2)c1C(=O)NCCCC,1.2,i,i,-5,i,i,.,.,.

# Source: PubChem BioAssay
